From publication PMC4279188 (Theranostics, 2015)

Tests used:
Akt = experiment: Western blot of HUVECs, phosphorylated Akt; assay type: cell-based, human; conditions: co-treatment with PEG-Ex4
Outline: (§1)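 HUVEC lysates were prepared in RIPA buffer and protein was quantified by BCA. Proteins were resolved by SDS-PAGE and transferred to nitrocellulose, then blocked in 5% milk. Blots were probed overnight at 4 °C with anti-VEGF or anti-pAkt plus anti-β-actin, followed by secondary antibodies. Detection was by chemiluminescence on X-ray film. pAkt blots were stripped at 50 °C for 30 min and reprobed for total Akt. Data are mean ± SEM.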

VEGF = experiment: Western blot of HUVECs, VEGF; assay type: cell-based, human; conditions: co-treatment with PEG-Ex4
Outline: as §1

[1] = breakdown by dipeptidyl peptidase-4 (DPP4); no reference given for the value; cited from earlier work

Compound | effect of PEG-Ex4 on p-Akt in HUVECs, inhibition by co-treatment (Akt) | effect of PEG-Ex4 on VEGF expression in HUVECs, inhibition by co-treatment (VEGF) | half-life, in words [1]
exendin-4(9-39) | abolished the effect of PEG-Ex4 on p-Akt | abolished | 
O=c1cc(N2CCOCC2)oc2c(-c3ccccc3)cccc12 [LY294002] | abolished the effect of PEG-Ex4 on p-Akt | abolished | 
glucagon-like peptide-1 [GLP-1] |  |  | a few minutes
